Measured values as given in PubChem BioAssay.
Calls of active or inactive are those of the source.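 How the source made its calls, unless noted: active means visually confirmed hit in the image check and inhibition above 20%; inconclusive means visually confirmed hit but inhibition not above 20%; inactive means no visual hit in the image check.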

Columns and labels:
[1] = inhibitors of TNFa-induced NFkB p65 translocation, primary screen, imaging, HUVEC, MLSMR starter and 10KST1 sets (AID 438;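 active means inhibition above 20% together with a positive visual image hit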;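 further: compound added about 3h40 before a 20 min TNFalpha stimulation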;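 on inhibition: signal is the nuclear over cytoplasmic p65 intensity ratio per well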); settings: HUVEC TNFa-induced p65 nuclear translocation; cell count: measured here: nuclei count (cytotoxicity indicator), at 2.08 µM; inhibition: at 2 µM, stronger effect = higher value, 0% TNFa-plus-vehicle, 100% no-TNFa wells
[2] = endothelial E-selectin expression blockers – imaging, HUVEC, immunofluorescence, MLSMR starter and 10KST1 sets, primary screen (AID 487); settings: HUVEC TNFalpha-induced E-selectin immunofluorescence imaging, at 2 µM; inhibition: stronger effect = higher value; nuclei count: measured here: cell number, toxicity;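 on inhibition: signal is fraction of cell area covered by stained E-selectin grains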;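 on nuclei count: 100% = median nuclei count of all wells on the same plate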
[3] = Primary imaging screen for DUSP6 inhibitors that restore phospho-Erk in transfected HeLa cells, chemical complementation (AID 609;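 active means compounds giving at least 50% inhibition in the cell-based MKP-3 phosphatase rescue imaging test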;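 on inhibition: phospho-Erk level distribution per well compared with pooled transfected vehicle control wells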); settings: HeLa MKP-3 transfected, phospho-Erk imaging KS statistic, at 10 µM, cells stimulated with TPA for 15 min
[4] = target: Dual specificity protein phosphatase 6 (Homo sapiens) (UniProt Q16828); assay: as above; settings: HeLa MKP-3 transfected, phospho-Erk imaging KS statistic; at 10 µM; stronger effect = higher value; cells stimulated with TPA for 15 min
[5] = target: Voltage-gated potassium channel subunit beta-2 (Rattus norvegicus) (UniProt P62483); assay: inhibitors of rat Kvbeta2 reductase activity – biochemical, NADPH fluorescence, primary screen (AID 622;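 active means fluorescence slope higher than the sample average by over 3 SD, cut at about -0.22 in these data, passing the limit was not always enough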;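 further: slope of raw intensity against log time taken from 70 to 1610 s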); settings: recombinant KvBeta, 4-cyanobenzaldehyde reduction, at 10 µM, stronger effect = higher value
[6] = target: Voltage-gated potassium channel subunit beta-2 (Rattus norvegicus) (UniProt P62483); assay: enhancers of rat Kvbeta2 NADPH turnover – biochemical, NADPH fluorescence, primary screen (AID 623;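 active means NADPH fluorescence slope more negative than the mean of all samples by about 3 SD, 99.7% confidence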;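 further: fluorescence intensity change per second fitted from 20 to 320 s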); settings: Recombinant KvBeta, NADPH fluorescence decrease slope, 10 min; at 10 µM; stronger effect = lower value
[7] = target: Muscarinic acetylcholine receptor M4 (Homo sapiens) (UniProt P08173); assay: M4-linked GIRK flux change, two-sided – cell-based, HEK293 M4/GIRK, thallium flux, BTC-AM, M4 allosteric agonist project, primary screen (AID 625;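 active means fluorescence slope after compound addition differing from the mean of all tested samples at 99.7% confidence, mostly higher but some lower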;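 further: thallium influx through GIRK channels coupled to M4 in HEK293 cells with BTC-AM dye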); settings: at 10 µM, actives lie on both sides
In short: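 Material – HEK293 cells with M4 receptor and GIRK channels · Buffer or medium – pH 7.3 thallium assay buffer · Doses – one dose, 10 µM final · Timing – cells overnight at 37 °C, BTC-AM loading 1 h, reads 2 min total · Measured by – kinetic fluorescence with BTC-AM dye · Controls – carbachol and DMSO controls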

[8] = inhibitors of larval lipid processing in zebrafish, primary screen, whole organism, PED6 fluorescence, gall bladder and intestine (AID 686;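 active means a full or partial loss of lipid-probe fluorescence in the fish gall bladder, intestine or both, judged by eye; inactive means no fluorescence loss, or compound toxic to the fish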;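 further: larvae 5 to 7 days old with five fish per well; signal comes from phospholipase A2 cleavage of quenched PED6 carried via bile; overnight exposure to compound and PED6 before scoring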); settings: Zebrafish larvae PED6 lipid processing, fluorescence scoring; screened at 20 µM (by protocol)
In short: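 system = live zebrafish larvae aged 5-7 days, whole organism | probe or stimulus = ingested quenched lipid PED6 at 100 nM | doses = 20 µM single dose | timing = overnight exposure | detection = fluorescence microscopy with visual scoring of gall bladder and intestine | read-out = visual per-well fluorescence inhibition score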

[9] = loss of swimming-algae plug formation – whole organism, Chlamydomonas reinhardtii, WT vs cilia-less mutant, absorbance, 96-well, primary screen (AID 463189;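 active means inhibition at or above 50% relative to wild type and mutant plate controls; inactive means inhibition below 50%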;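 further: 0% = wild type cc124 cells in DMSO and 100% = ciliumless bld1 mutant cells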); settings: Chlamydomonas reinhardtii gravitaxis, OD600 absorbance, 2 days; at 10 µM; stronger effect = higher value
[10] = measured here: cell density z-score
[11] = measured here: nuclear c-Myc green intensity z-score
[12] = measured here: nuclear pErk red intensity z-score, stronger effect = higher value

Sequence of Dual specificity protein phosphatase 6 (Homo sapiens) (Q16828 whole entry, looked up): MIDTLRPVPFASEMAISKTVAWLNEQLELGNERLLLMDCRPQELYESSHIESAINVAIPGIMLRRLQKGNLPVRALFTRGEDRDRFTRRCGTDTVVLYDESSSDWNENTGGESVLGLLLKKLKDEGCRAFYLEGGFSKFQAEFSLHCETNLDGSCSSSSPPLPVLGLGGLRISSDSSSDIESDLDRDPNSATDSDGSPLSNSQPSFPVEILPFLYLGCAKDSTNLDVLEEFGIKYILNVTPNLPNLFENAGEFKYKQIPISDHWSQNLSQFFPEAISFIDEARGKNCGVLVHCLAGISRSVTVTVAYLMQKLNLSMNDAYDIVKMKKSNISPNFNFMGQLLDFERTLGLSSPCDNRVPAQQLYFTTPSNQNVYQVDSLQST
Sequence of Muscarinic acetylcholine receptor M4 (Homo sapiens) (P08173 whole entry, looked up): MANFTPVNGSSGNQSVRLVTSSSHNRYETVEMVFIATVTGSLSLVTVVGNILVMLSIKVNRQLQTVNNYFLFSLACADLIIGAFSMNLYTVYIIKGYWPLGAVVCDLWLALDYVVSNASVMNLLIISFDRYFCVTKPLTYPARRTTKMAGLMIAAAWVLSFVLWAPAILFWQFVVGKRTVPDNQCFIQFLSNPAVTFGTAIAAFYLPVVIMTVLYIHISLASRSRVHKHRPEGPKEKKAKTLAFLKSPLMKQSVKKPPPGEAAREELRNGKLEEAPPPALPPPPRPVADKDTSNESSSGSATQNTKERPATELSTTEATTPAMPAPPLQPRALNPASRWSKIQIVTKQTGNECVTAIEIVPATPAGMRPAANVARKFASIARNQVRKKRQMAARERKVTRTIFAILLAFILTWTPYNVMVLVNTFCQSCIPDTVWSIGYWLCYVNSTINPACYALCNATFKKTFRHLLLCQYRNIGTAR
Sequence of Voltage-gated potassium channel subunit beta-2 (Rattus norvegicus) (P62483 whole entry, looked up): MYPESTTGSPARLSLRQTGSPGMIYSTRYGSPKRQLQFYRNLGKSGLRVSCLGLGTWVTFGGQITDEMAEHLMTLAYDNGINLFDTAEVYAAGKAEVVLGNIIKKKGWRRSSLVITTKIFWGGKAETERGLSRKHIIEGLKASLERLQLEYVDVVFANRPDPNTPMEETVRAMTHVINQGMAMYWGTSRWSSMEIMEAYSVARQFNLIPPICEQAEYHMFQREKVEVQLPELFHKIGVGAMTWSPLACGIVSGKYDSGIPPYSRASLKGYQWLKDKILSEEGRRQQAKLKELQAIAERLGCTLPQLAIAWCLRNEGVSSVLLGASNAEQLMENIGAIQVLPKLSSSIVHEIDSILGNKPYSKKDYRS

Compound	cell count [1]	inhibition [1]	inhibition [2]	nuclei count [2] [%]	z-score [3, 10]	z-score [3, 11]	z-score [3, 12]	inhibition [4]	fluorescence slope [5]	NADPH fluorescence slope [6]	fluorescence slope [7]	outcome [8]	inhibition [9]
Cc1cc(=O)n(CCC(=O)O)c2ccccc12	722	-2.6% (inactive)	-33.8% (inactive)	175	1.44	-0.504	-1.75	5.95% (inactive)	-0.48 (inactive)	-8.8e-05 (inactive)	0.0062 (inactive)	inactive	-13% (inactive)
CN(C)CCCOC(=O)c1ccc(Cl)cc1Cl	542	0% (inactive)	-26.6% (inactive)	126	-3.39	0.341	0.409	-2.59% (inactive)	-0.49 (inactive)	-0.0001 (inactive)	0.00455 (inactive)	inactive	121% (active)
CC1(C)Cc2[nH]c(=O)c(C#N)cc2CS1	595	-11.1% (inactive)	-93.7% (inactive)	149	0.698	-0.413	1.37	-0.233% (inactive)	-0.435 (inactive)	-0.000124 (inactive)	0.00467 (inactive)	inactive	3.23% (inactive)
O=C(NCc1ccccc1)/C(=N\O)c1ccccc1	517	-5.4% (inactive)	3.5% (inactive)	157	0.588	0.215	0.627	-1.98% (inactive)	-0.382 (inactive)	-1.6e-05 (inactive)	0.00503 (inactive)	inactive	-1.95% (inactive)
CCN(CC)C(=O)COn1c(SCC(=O)N(CC)CC)nc2ccccc2c1=O	714	1% (inactive)	10.1% (inactive)	161	-0.154	-0.248	0.329	-1.12% (inactive)	-0.42 (inactive)	-4.1e-05 (inactive)	0.00498 (inactive)	inactive	-1.16% (inactive)
O=C(O)C1CC(=O)n2c(nc3ccccc32)S1 (configuration not stated)	608	-4.4% (inactive)	-24.7% (inactive)	119	0.706	-1.47	-0.562	3.49% (inactive)	-0.47 (inactive)	-6e-05 (inactive)	0.00435 (inactive)	inactive	8.06% (inactive)
CCCSc1nc(N2CCOCC2)c2c(c1C#N)CCCC2	569	-12.9% (inactive)	-93.9% (inactive)	147	0.303	0.327	2.25	10.9% (inactive)	-0.467 (inactive)	-0.000102 (inactive)	0.00772 (inactive)	inactive	5.19% (inactive)
CCOC(=O)NC(Nc1sc2c(c1C(N)=O)CCCC2)(C(=O)OCC)C(F)(F)F (configuration not stated)	707	-5.7% (inactive)	-51.4% (inactive)	144	0.203	-0.663	1.92	16.5% (inactive)	-0.448 (inactive)	-1.9e-05 (inactive)	0.00659 (inactive)	inactive	1.44% (inactive)
CC(NC(=O)Nc1cccnc1)(C(F)(F)F)C(F)(F)F	706	-5.1% (inactive)	-177% (inactive)	184	0.533	-0.524	0.0759	7.93% (inactive)	-0.454 (inactive)	-0.000301 (inactive)	0.00556 (inactive)	inactive	0.542% (inactive)
CCOC(=O)c1cnn2c1[nH]c(=O)c1ccccc12	560	-6.1% (inactive)	-143% (inactive)	165	0.0185	1.83	-0.274	17.8% (inactive)	-0.378 (inactive)	-4.5e-05 (inactive)	0.0106 (active)	inactive	24.1% (inactive)
CCCSc1nnc2n(Cc3ccccc3)c(=O)c3c4c(sc3n12)CCC4	405	-0.7% (inactive)	-31.5% (inactive)	170	0.317	-0.563	1.11	-4.59% (inactive)	-0.453 (inactive)	-0.000111 (inactive)	0.00548 (inactive)	inactive	9.79% (inactive)
CCc1nc(NCC(C)C)c(C#N)c2c1COC(C)(C)C2	547	7.2% (inactive)	-13.8% (inactive)	106	-2.04	-0.00331	2.22	-9.91% (inactive)	-0.203 (inactive)	2.4e-07 (inactive)	0.00805 (inactive)	inactive	-8.36% (inactive)
Cn1ncc2nc[nH]c(=O)c21	709	2% (inactive)	-49.9% (inactive)	110	-0.739	-0.543	1.26	5.95% (inactive)	-0.579 (inactive)	-3.5e-05 (inactive)	0.006 (inactive)	inactive	30.9% (inactive)
Nc1nc2n(n1)C(c1cccs1)CC(c1ccc(F)cc1)N2 (configuration not stated)	385	5.4% (inactive)	-40.7% (inactive)	141	0.349	0.295	-0.128	5.65% (inactive)	-0.436 (inactive)	-0.000111 (inactive)	0.00473 (inactive)	inactive	0.994% (inactive)
